Source: PubChem (several laboratories)
Only some compounds are listed: those with a hit (about 2.5% of all), similar ones and a draw of the others.
MBD2 inh – inhibitors of MBD2 binding to methylated DNA, primary screen, biochemical, TR-FRET, DNA-binding domain, human; MBD2 binding to methylated oligonucleotide; 370,000 compounds, 0.31% hits; Methyl-CpG-binding domain protein 2 (Homo sapiens), Q9UBB5; inhibition, % at 4.4 µM; in the data active = inhibition above about 13%
UHRF1 MBD2 ctr – UHRF1 methylated DNA binding inhibitors, primary screen, counter-screen for MBD2 inhibitor project, biochemical, TR-FRET, human UHRF1, single concentration; E3 ubiquitin-protein ligase UHRF1 (Homo sapiens), Q96T88; UHRF1 binding to methylated oligo; inhibition, % at 4.4 µM; 370,000 compounds, 0.75% hits; AID 687016, 2013; in the data active = inhibition above about 21%;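 note: UHRF1 SRA domain binding a hemimethylated CpG hairpin DNA probe; 0% = median of test compound wells and 100% = reference inhibitor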
B2AR ag – beta2AR agonists driving receptor internalization, primary screen, cell-based, FAP fluorogen, flow cytometry. Beta-2 adrenergic receptor (Homo sapiens), P07550. Am2.2-beta2AR cells. response, % (concentration not given with the values). 340,000 compounds, 0.43% hits;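 active = response above a set limit, near 3 SD of response in nonfluorescent compounds, cut at about 42% in these data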
Target sequence (P07550 whole entry, looked up): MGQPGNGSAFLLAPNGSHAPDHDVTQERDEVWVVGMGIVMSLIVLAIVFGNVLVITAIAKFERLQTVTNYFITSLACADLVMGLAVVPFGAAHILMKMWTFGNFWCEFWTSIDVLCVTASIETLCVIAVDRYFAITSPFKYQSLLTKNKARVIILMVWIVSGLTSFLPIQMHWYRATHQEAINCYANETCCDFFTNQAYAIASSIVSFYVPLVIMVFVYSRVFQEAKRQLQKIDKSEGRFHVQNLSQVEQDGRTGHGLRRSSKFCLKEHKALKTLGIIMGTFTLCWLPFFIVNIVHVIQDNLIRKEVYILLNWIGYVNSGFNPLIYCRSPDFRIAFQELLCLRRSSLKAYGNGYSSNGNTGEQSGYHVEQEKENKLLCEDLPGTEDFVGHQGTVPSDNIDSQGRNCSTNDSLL
Arr AP2 block – inhibitors of beta-arrestin/AP2 binding, primary screen, biochemical, GPCR trafficking, flow cytometry. FITC-arrestin peptide / GST-AP2 beads; AP2 beta2 appendage carries R879A mutation. inhibition, % at 10 µM. 340,000 compounds, 0.31% hits. AID 504490, 2011;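 active = inhibition above a set limit, near 3 SD of compounds lacking own fluorescence, cut at about 54% in these data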;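 note: plate controls were DMSO wells for no effect and 5 µM unlabelled arrestin peptide for full effect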
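Assay system: GST-AP2 R879A bound to glutathione beads, E. coli-expressed; Medium: PBS with 0.05% Tween 20 and 0.1% BSA; Also added: fluorescein-tagged arrestin peptide at 50 nM final; Timing: 12 min plus 1 h, RT; Measured by: flow cytometry, FL1 (488/535 nm); Evaluation: percent drop in bead-associated FITC signal.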
ABHD5 PLIN5 PPI – ABHD5-PLIN5 interaction inhibitors, primary screen, cell lysate, split luciferase complementation, luminescence; Split G. princeps luciferase complementation, 4 h; inhibition, % at 4 µM; 360,000 compounds, 0.78% hits;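 active = inhibition above the mean inhibition across every tested compound plus 3 SD, cut at about 22% in these data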;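 note: 0% = DMSO only wells and the 100% control is not disclosed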
Rin1-Abl PPI inh – inhibitors of Rin1-Abl protein binding, primary screen, biochemical, TR-FRET | 360,000 compounds, 0.4% hits | Tyrosine-protein kinase ABL1 (Homo sapiens) + Ras and Rab interactor 1 (Homo sapiens), … | AID 588664, 2011 | inhibition, % at 7.35 µM; in the data active = inhibition above about 5%, passing the limit was not always enough
Arr-AP2 CP1 – inhibitors of arrestin peptide binding to AP2, confirmation, biochemical, cherry pick 1, flow cytometry beads | shares compounds with Arr AP2 block | GST-AP2 beads, FITC arrestin peptide binding; GST-fused beta2-adaptin appendage, R879A mutant | inhibition, % at 10 µM | 1,300 compounds, 2% hits | AID 504908, 2011;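 active = inhibition above a set limit, roughly 3 SD of non-fluorescent compound noise, cut at about 38% in these data; inactive = inhibition at or below that limit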;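 note: loss of bead fluorescence from 50 nM FITC arrestin peptide bound to appendage; 0% = negative control wells and 100% = excess unlabelled arrestin peptide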
GST-FITC bead – GST-fluorescein capture on glutathione beads, confirmation, artefact control for arrestin-AP2 inhibitor project, biochemical, cherry pick 1, flow cytometry; GST-fluorescein binding to GSH beads, fluorescence, counter-screen; 1,300 compounds, 2% hits; AID 588338, 2011; shares compounds with Arr AP2 block; inhibition, % at 10 µM;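 active = inhibition above 50%, about 3 SD of the inhibition seen with non-fluorescent compounds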;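 note: fluorescein maleimide labelled GST captured on 4 micron glutathione beads; higher means more loss of bead fluorescence from quenching or blocked binding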
Active calls of the source: *; x = not tested or not shown.

SMILES	MBD2 inh	UHRF1 MBD2 ctr	B2AR ag	Arr AP2 block	ABHD5 PLIN5 PPI	Rin1-Abl PPI inh	Arr-AP2 CP1	GST-FITC bead
COc1ccc(S(=O)(=O)Nc2cccc(-c3ccc(N4CCCCCC4)nn3)c2)c(OC)c1	1.4	4.1	-5.4	-9.8	-6.2	3.3	x	x
CCOc1ccccc1N1CCN(C(=O)CC(C)(C)C)CC1	0.8	0.5	0.0	54.9*	1.9	5.8	5.2	-5.8
CCOc1ccc(S(=O)(=O)Nc2ccn(C)n2)cc1	7.0	0.3	6.5	77.3*	7.6	1.2	-15.8	1.2
O=C(CSc1ccc(-c2ccccc2)nn1)NC1CCCCC1	1.4	-1.8	0.4	63.1*	6.3	1.4	-10.9	-2.1
COc1ccc(CC(=O)N2CCC(n3nccc3NC(=O)C3CCOC3)CC2)cc1 (stereo not drawn)	-0.7	-0.1	2.0	63.8*	6.6	0.1	-12.9	7.1
COC(=O)[C@H]1C[C@]2(C(/C=C(\C)CCC=C(C)C)S(=O)(=O)c3ccccc3)c3ccccc3N[C@H]2N1 (stereo partly drawn)	1.3	2.7	x	x	x	x	x	x
O=C(c1ccccc1CCc1ccccc1)N1CCN(c2ccccn2)CC1	-3.3	0.7	-8.1	84.5*	3.2	2.9	-7.9	-0.8
CCN(CC(=O)Nc1ccc(NC(C)=O)cc1)C(=O)CCCSc1nc2ccccc2[nH]1	3.6	3.7	-1.8	66.5*	16.9	1.4	-15.7	0.8
O=S(=O)(Nc1ccc2c(c1)OCCO2)c1cccc(F)c1	1.6	6.8	13.2	-6.0	-1.6	-1.9	x	x
O=C(N/N=C/c1cc2c(cc1Cl)OCO2)c1ccncc1	3.5	0.0	-5.2	-5.6	0.4	-1.5	x	x
CN(C)C1(CNC(=O)c2cccc(S(=O)(=O)Nc3ccc(Br)cc3)c2)CCCCC1	-0.3	-2.6	16.5	-6.7	11.3	2.0	0.4	1.8
C[C@H]1CCCN1c1cccc2c1S(=O)(=O)N(C1CC1)CCCO2	0.9	0.0	x	x	x	x	x	x
CSCCC1NC(=O)N(CC(=O)Nc2c(Cl)cc(Cl)cc2Cl)C1=O (stereo not drawn)	0.0	3.0	-5.5	10.7	0.6	1.3	x	x
O=C(NCCc1ccc(S(=O)(=O)N2CCCC2)cc1)c1cccs1	-3.9	2.6	-2.8	87.4*	-2.7	3.6	1.0	0.9
Oc1ccc2[nH]cc(CCc3ccccc3)c2c1-c1ccccc1	-0.2	2.0	x	x	x	x	x	x
O=C(CCCC(=O)Nc1cccnc1)Nc1cccnc1	1.8	-0.1	4.6	81.5*	-2.5	1.3	-8.1	x
COc1cc(OC)cc(C(=O)Nc2ccc(S(=O)(=O)Nc3ncccn3)cc2)c1	7.7	1.9	2.5	54.7*	-1.0	-0.7	-3.7	-2.7
COc1ccccc1-n1c(SCC(=O)NC2CC2)nc2ccccc2c1=O	1.7	-0.3	-8.0	59.9*	7.1	1.3	-6.1	-5.4
CCNS(=O)(=O)c1ccc(NC(=O)Cn2nc(C(F)(F)F)cc2C)cc1	0.9	2.5	-1.2	61.6*	-8.8	2.4	6.8	4.8
Cn1c(=O)c2cc(S(=O)(=O)N3CCN(c4ccccc4Cl)CC3)ccc2n(C)c1=O	-2.9	-0.3	x	x	x	x	x	x
CCOC(=O)CSC1=C(C#N)C(c2ccc(Cl)cc2)CC(=O)N1 (stereo not drawn)	3.3	5.4	16.1	2.0	-7.7	-3.6	x	x
O=C(NC1CCCCC1)N(Cc1cc2cc3c(cc2[nH]c1=O)OCCO3)CC1CCCO1 (stereo not drawn)	1.9	-1.1	-1.0	-1.6	0.9	-3.4	-8.9	-1.1
COCCNc1nc2ccccc2nc1NS(=O)(=O)c1ccc(C)cc1C	2.2	1.1	-7.7	104.7*	-2.6	-1.6	-7.6	-8.1
